# TAAR1 ag = human TAAR1 agonism. Q96RJ0. CHO RD-HGA16 TAAR1, Fluo-8 calcium fluorescence; vehicle wells 0%, saturating PEA agonist 100%. activation, % at 3 µM. 360,000 compounds, 0.99% hits;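 active means activation above the mean activation of all test compounds in the run plus 3 SD, cut at about 38% in these data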
#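 Signal – calcium-sensitive Fluo-8 signal, excitation 470-495, emission 515-575 nm · System – RD-HGA16 (CHO) cells co-expressing Gα16 and hTAAR1 · Incubation – 17-24 h seeding, 75 min 37 °C dye, 30 min RT · Compound dosing – 3 µM single concentration · Repeats – no replicates (n 1)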
# OX1R antag-1 = antagonists of human orexin 1 receptor (OX1R); O43613; OX1R-expressing cells, FRET antagonist read-out; AID 485270; 330,000 compounds, 1.8% hits; inhibition, % at 6.6 µM; in the data active means inhibition mostly above about 38%, no sharp cut-off; inactive means mostly below about 40%;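 further: 0% = agonist challenge alone and 100% = reference antagonist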
# Target sequence (O43613 whole entry, looked up): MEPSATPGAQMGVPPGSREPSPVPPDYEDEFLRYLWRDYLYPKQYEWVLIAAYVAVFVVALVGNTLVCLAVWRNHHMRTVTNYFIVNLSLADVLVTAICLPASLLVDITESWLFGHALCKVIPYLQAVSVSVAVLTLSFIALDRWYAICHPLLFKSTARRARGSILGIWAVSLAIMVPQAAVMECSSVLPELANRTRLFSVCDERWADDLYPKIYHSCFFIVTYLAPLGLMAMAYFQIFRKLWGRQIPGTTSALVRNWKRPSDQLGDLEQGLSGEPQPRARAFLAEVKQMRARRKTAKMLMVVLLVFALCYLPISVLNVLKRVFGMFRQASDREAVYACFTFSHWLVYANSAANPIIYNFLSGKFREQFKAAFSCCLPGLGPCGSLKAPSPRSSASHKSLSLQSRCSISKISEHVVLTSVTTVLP
# OX1R antag-2 = blocks the human orexin 1 receptor; O43613; CHO/OX1R cells, Fluo-8 calcium fluorescence, orexin A; 330,000 compounds, 0.43% hits; inhibition, % at 5 µM;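 active means inhibition above its plate's threshold, mean inhibition of all tested compounds on the plate plus 3 SD, cut at about 37% in these data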;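 further: 0% = orexin A challenge wells and 100% = SB-334867-A antagonist wells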
# TAAR1 antagonist = antagonists of human TAAR1 | Q96RJ0 | CHO RD-HGA16 TAAR1, Fluo-8 calcium fluorescence, antagonist | inhibition, % at 3 µM | 360,000 compounds, 1.5% hits;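 active means inhibition above a per-plate cutoff, the mean inhibition of test compounds on that plate plus 3 SD, cut at about 49% in these data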;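 further: 0% = DMSO plus EC80 beta-PEA response and 100% = DMSO alone without agonist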
#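 Assay system: CHO-derived RD-HGA16 cells stably expressing human TAAR1 plus Gα16. Timing: 140 s kinetic read after compound, 140 s after agonist. Technique: kinetic Fluo-8 calcium fluorescence measurement. Measure: % inhibition of agonist calcium response.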
# NTR1 agonist = activates human neurotensin receptor 1; P30989; NTR1-U2OS beta-arrestin-GFP spot imaging, agonist mode; activation, % at 20 µM; 330,000 compounds, 0.17% hits; AID 493036;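 active means activation at or above 40% of the spot to cytoplasm intensity ratio, with at least 20 cells analyzed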;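 further: 0% = DMSO without peptide and 100% = 100 nM NTR1 peptide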
# CHO parental Ca = counter-screen: ATP calcium response change in parental CHO cells. 330,000 compounds, 0.63% hits. AID 463079. parental CHO-K1, ATP-induced calcium, Fluo-8 fluorescence. inhibition, % at 5.6 µM;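 active means inhibition above that plate's mean sample inhibition plus 3 SD, cut at about 26% in these data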;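 further: 0% = ATP-challenged DMSO wells and 100% = DMSO wells without ATP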
#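 Assay system: untransfected parental CHO cell line. Also added: ATP agonist challenge. Dosing: one dose, 5.6 µM nominal. Measured by: Fluo-8 fluorescence. Read-out: % inhibition. Benchmarks: ATP wells versus no-ATP DMSO wells. Repeats: no replicates.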
# OX1R Ca confirm = confirmation of human orexin 1 receptor antagonists | 1,100 compounds, 38% hits | inhibition, % at 5 µM | AID 492963 | shares compounds with OX1R antag-2 | CHO/OX1R cells, orexin A calcium Fluo-8 fluorescence; in the data active means inhibition above about 29%;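 further: 0% = agonist challenge alone and 100% = reference antagonist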
# CHO Ca triplic = counter-screen for OX1R antagonists: effect in parental CHO cells | shares compounds with OX1R antag-2 | parental CHO-K1, ATP-induced calcium, Fluo-8 fluorescence | inhibition, % at 5.6 µM | 1,100 compounds, 9.3% hits | AID 492965;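 active means inhibition above a per-plate limit, the mean inhibition of that plate's test compounds plus 3 SD, cut at about 25% in these data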;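 further: 0% = ATP challenge with DMSO and 100% = DMSO without ATP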
# OX1R HTRF confirm = confirmation of human orexin 1 receptor antagonists, HTRF format | OX1R-expressing cells, HTRF antagonist assay | 1,800 compounds, 49% hits | shares compounds with OX1R antag-1 | inhibition, % at 6.6 µM | AID 492964; in the data active means inhibition above about 55%;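 further: CHO cells expressing OX1R stimulated with orexin A at about EC80; 0% = agonist challenge alone and 100% = reference antagonist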
# CHO-K1 HTRF = signal in parental CHO-K1 cells, OX1R antagonist counter-screen; shares compounds with OX1R antag-1; HTRF counterscreen; inhibition, % at 6.6 µM; 1,800 compounds, 48% hits; in the data active means inhibition above about 17%;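 further: 0% = agonist challenge with vehicle and 100% = vehicle alone without agonist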
# * = called active by the depositor; . = no result shown. Hits are enriched below; roughly 4% of the tested compounds scored in any of these assays.
SMILES,TAAR1 ag,OX1R antag-1,OX1R antag-2,TAAR1 antagonist,NTR1 agonist,CHO parental Ca,OX1R Ca confirm,CHO Ca triplic,OX1R HTRF confirm,CHO-K1 HTRF
CN(Cc1ccccc1)C(=O)c1[nH]cnc1C(=O)N[C@@H](Cc1ccccc1)C(=O)OC(C)(C)C,10,77*,35,20,4,-28,43*,-11,77*,2
Cc1ccc(C)c(N2CCN(C(=O)C3CCN(S(=O)(=O)c4c(C)noc4C)CC3)CC2)c1,2,19,7,-7,3,22,.,.,.,.
Cc1cc2nn(-c3ccccc3)nc2cc1NC(=O)c1cccs1,2,79*,61*,4,4,-13,17,2,70*,18*
CN(N=Cc1ccc2c(c1)OCO2)C(=O)c1ccccc1N,0,.,.,3,.,.,.,.,.,.
CN1C(=O)c2cccc3c(S(N)(=O)=O)ccc1c23,8,34,-20,-7,-1,-8,.,.,.,.
COc1ccc(OC)c2nc3c(C(=O)NCCN(C)C)cccc3nc12,4,.,.,-13,.,.,.,.,.,.
Cc1ccc(NC(=O)c2ccc3ccccc3n2)nc1,3,87*,39,-20,2,-19,38*,-12,97*,-3
S=C(NCc1ccc(Cl)cc1)Nc1ccc(Cl)cc1Cl,7,34,6,40,2,10,.,.,.,.
Cc1ccc2nsnc2c1S(=O)(=O)NCCc1c(C)[nH]c2ccc(F)cc12,2,78*,70*,11,-1,-6,38*,-4,62*,5
CCOc1ccccc1C(=O)NCCNC(=O)c1ccccc1OCC,3,80*,65*,9,1,-5,77*,-14,52,10
O=C(c1ccccc1)N1CCN(c2nc3ccc([N+](=O)[O-])cc3s2)CC1,6,31,23,5,-1,24,27,22,.,.
CCN(C[C@H]1N[C@@](CC)(C(=O)OC)[C@H]2C(=O)N(Cc3ccccc3)C(=O)[C@@H]12)C(=O)c1ccc(F)cc1,13,-1,-30,47,-2,-15,.,.,.,.
Cc1cc(NCCCN)nc(-c2ccccc2O)n1,2,55*,41,24,-2,6,18,-3,22,3
CC(C)n1ncc2c(C(=O)NCC(=O)Nc3ccccc3Br)cc(C3CC3)nc21,.,40*,45*,.,1,-35,4,-3,44,2
COC(=O)CNC(=O)C(NC(=O)OCc1ccccc1)C(C)C (stereo not drawn),1,9,25,3,-2,12,-44,1,.,.
Cc1cc(C)nc(NC(=O)CSc2nc3ccccc3s2)n1,12,98*,43*,-11,0,-11,42*,-8,82*,-1
Cc1ccc(CCNC(=O)CN(c2ccc(C)cc2)S(=O)(=O)c2c(C)noc2C)cc1,-3,80*,60*,-42,0,-45,30*,-28,80*,8
CCCSc1nnc(NC(=O)Nc2ccc(F)cc2)s1,20,77*,29,16,3,9,10,21,48,10
Cc1cc(C(=O)Nc2ccc(C#N)cc2)on1,1,.,.,-7,1,.,.,.,.,.
O=c1cc(-c2ccsc2)oc2ccc(-c3ccc4cc[nH]c4c3)cc12,14,63*,72*,44,9,4,37*,-10,75*,-7
O=C(COC(=O)c1cc(-c2cccs2)nc2ccccc12)NC1CCS(=O)(=O)C1 (stereo not drawn),18,84*,42*,27,0,-6,33*,8,84*,6
Cc1cccc(NC(=O)Nc2ccc3c(c2)N(C)C(=O)CS3)n1,10,10,-14,37,3,-15,.,.,.,.
CCN1C(=O)/C(=C2/C=Cc3cc(C)ccc3N2CC)N(C)C1=S,1,134*,-14,-9,3,-11,.,.,54,79*
CCN1CCN(C(CNS(=O)(=O)c2ccccc2)c2ccccc2)CC1 (stereo not drawn),1,-5,-10,0,0,-18,.,.,.,.
CC(=O)Nc1ccc(S(=O)(=O)N2CCSC2c2ccccc2Cl)cc1 (stereo not drawn),31,39,26,26,-1,22,7,5,.,.
SMILES,TAAR1 ag,OX1R antag-1,OX1R antag-2,TAAR1 antagonist,NTR1 agonist,CHO parental Ca,OX1R Ca confirm,CHO Ca triplic,OX1R HTRF confirm,CHO-K1 HTRF
CC1CC(C)CN(C(=S)SCc2nc(N)nc(Nc3ccccc3)n2)C1 (stereo not drawn),3,75*,40*,-34,14,-30,48*,-14,77*,4
CCCCn1c(N)c(N(CC)C(=O)c2ccc(Cl)c(Cl)c2)c(=O)[nH]c1=O,6,14,-16,-21,0,-3,.,.,.,.
COc1ccc(/C=C2\SC(=O)NC2=S)cc1OC,3,42,42,18,-2,24,3,-2,.,.
O=[N+]([O-])c1ccc(S(=O)(=O)NCC2CCCO2)cc1 (stereo not drawn),0,81*,-18,7,1,-11,.,.,46,47*
COc1ccccc1C(=O)NCC(=O)OCC(=O)Nc1cccc(S(=O)(=O)N(C)C)c1,2,5,-33,21,1,-24,.,.,.,.
Cc1[nH]c2ccc(C(=O)OC(C)C(=O)NC3CCCCC3C)cc2c1C (stereo not drawn),-3,28,32,8,-1,11,14,-6,.,.
Cc1ccc(C(=O)Nc2ccc(Br)c(C(F)(F)F)c2)cc1,4,51*,29,13,8,-3,6,4,34,12
CCN(CC)c1ccc(/C=N/NC(=O)c2ccc(Br)o2)cc1,0,91*,31,26,5,-11,55*,4,90*,8
CCn1c(C)[n+](CCOC(C)=O)c2cc(Cl)c(Cl)cc21,0,88*,-9,-5,3,4,.,.,24,5
CC(OC(=O)CCN1C(=O)C2CC=CCC2C1=O)C(=O)Nc1cccc(Cl)c1 (stereo not drawn),3,8,-21,-12,-1,-15,.,.,.,.
